Screening results: PubChem, several laboratories
Sampled rows, rich in hits. Any-hit rate of the full collection: about 4.6%.
PolyA inh: yeast polyadenylation inhibition | AID 1875 | S. cerevisiae SKY197-pL101 polyadenylation reporter, beta-gal luminescence; efflux-impaired pdr1/pdr3 knockout yeast; score 100 = 6 SD above DMSO | activity score, % at 12 µM | hit rate 0.02% among 300,000;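 active = lowest replicate activity score at least 50, where 100 means six control SD above control mean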;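 also: yeast exposed to compound for 9 h at 30 °C; higher score means more reporter readthrough which indicates perturbed polyadenylation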
NALP1 yeast inh: blocks the NALP1 inflammasome reconstituted in yeast. S. cerevisiae NALP1/ASC/caspase-1 growth, X-gal OD620, 72 h. inhibition, % at 10 µM. AID 2071. hit rate 0.61% among 280,000; in the data active = inhibition mostly above about 24%, no sharp cut-off; inactive = mostly below about 32%
DSG3 Ab inh: inhibitors of pemphigus antibody binding to human desmoglein-3; DSG3-coupled beads, scFv-anti-DSG3-GFP binding, flow cytometry; hits give low values; hit rate 0.48% among 310,000; P32926; AID 588358; binding (percent of control), % at 10 µM;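 active = binding more than 3 SD below its plate's average and above zero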;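 also: hits lower antibody fragment binding to DSG3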
NLRP3 yeast inh: NALP3 inhibition in yeast | Yeast reconstituted NLRP3/ASC/caspase-1, beta-gal luminescence, 24 h | inhibition, % at 10 µM | hit rate 0.39% among 330,000;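 active = inhibition of 50% or more; inactive = inhibition below 50%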;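 also: plate controls were induced DMSO wells for no effect and uninduced yeast grown without galactose for full effect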
ALR H2O2 inh: blocks human ALR sulfhydryl oxidase activity; P55789; purified ALR, DTT oxidation, H2O2 HRP-luminol luminescence; hit rate 3.8% among 290,000; inhibition, % (concentration not given with the values);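 active = mean replicate inhibition above about 79%, with every replicate also reaching it, limit read from the data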
Target sequence (P55789 whole entry, looked up): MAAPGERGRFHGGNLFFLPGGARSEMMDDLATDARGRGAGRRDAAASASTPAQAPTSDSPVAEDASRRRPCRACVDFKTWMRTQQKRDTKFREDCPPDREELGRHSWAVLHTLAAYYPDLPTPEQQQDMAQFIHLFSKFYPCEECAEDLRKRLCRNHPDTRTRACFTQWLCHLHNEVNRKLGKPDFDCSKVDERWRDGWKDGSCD
Arrestin-AP2 inh: human beta-arrestin and AP2 interaction inhibition. FITC-arrestin peptide / GST-AP2 beads, flow cytometry; AP2 beta2 appendage carries R879A mutation. inhibition, % at 10 µM. hit rate 0.31% among 340,000;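 active = inhibition above a set limit, near 3 SD of compounds lacking own fluorescence, cut at about 54% in these data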;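 also: plate controls were DMSO wells for no effect and 5 µM unlabelled arrestin peptide for full effect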
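System: GST-AP2 R879A glutathione beads; medium: PBS, Tween 20 0.05%, BSA 0.1%; reagent: fluorescein-tagged arrestin peptide at 50 nM final; schedule: pre-incubation 12 min, peptide binding 1 h, room temperature; detection: flow cytometry, FL1 (488/535 nm); read-out: inhibition as reduced fluorescein signal on beads, percent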
Numbers without * were called inactive; ? = inconclusive; nt = no result given.

SMILES | PolyA inh | NALP1 yeast inh | DSG3 Ab inh | NLRP3 yeast inh | ALR H2O2 inh | Arrestin-AP2 inh
CSc1cccc(NC(=O)Nc2ccccc2)c1 | -19.1 | -7.4 | 97.8 | 14.8 | -0.8 | 11.3
CCOC(=O)c1cnc2ccc(OC)cc2c1Nc1ccc(N2CCN(C)CC2)cc1 | -4.7 | 13.6 | 94.6 | 30.4 | 99.3* | 5.0
O=C(COC(=O)/C=C/c1ccc([N+](=O)[O-])cc1)NCC1CCCO1 (stereo not given) | -4.2 | 6.9 | 98.0 | -5.6 | 94.7* | 9.5
O=C(O)c1ccc(-c2ccc(O)c(F)c2)cc1 | -5.1 | 27.6 | 102.1 | -4.2 | 98.0* | 0.9
O=C1OCCC1=COCCCCCCOC=C1CCOC1=O | nt | nt | 102.0 | nt | nt | nt
Cc1sc2ncnc(SCC(=O)c3ccc4c(c3)OCCO4)c2c1-c1ccccc1 | -2.1 | 8.2 | 104.4 | 20.6 | -18.6 | 1.8
O=C1CCCC2=C1C(c1ccc(Br)cc1)c1c([nH]c(=S)[nH]c1=O)N2 (stereo not given) | 3.1 | -9.0 | 96.4 | 1.6 | 83.0* | 5.4
O=C(NCCCc1ccccc1)c1cc(COc2ccc(F)cc2Cl)on1 | 12.7 | 19.6 | 34.6* | 24.8 | -3.3 | 2.5
CCN(CC)c1ccc(NC(=O)COC(=O)CCC(=O)c2cccs2)cc1 | nt | nt | nt | 24.0 | 99.1* | 3.7
COc1ccc(C)cc1N(C(=O)c1ccco1)C(C(=O)NC1CCCC1)c1cc(OC)c(OC)c(OC)c1 (stereo not given) | -5.0 | 11.0 | 122.3 | 20.5 | -13.6 | -5.5
COc1ccc(Cl)cc1NC(=O)CSc1sc2c(O)cc(=O)[nH]c2c1C#N | 7.9 | 15.2 | 95.8 | 12.7 | 98.6* | -1.3
COc1ccc(OCC2CCNCC2)cc1 | -0.9 | 18.7 | 103.8 | 16.1 | -9.8 | 4.1
CCOC(=O)N1CCN(C2CCCN(C(=O)c3cccc(Cl)c3)C2)CC1 (stereo not given) | 18.2 | 18.8 | 107.4 | 10.8 | 2.5 | -7.5
O=C(Cc1c(Cl)cccc1Cl)OCC(=O)c1ccc[nH]1 | nt | nt | 105.1 | nt | nt | nt
Cc1ccc(OC(=S)Nc2ccc(O)cc2)cc1 | nt | 68.9* | 98.0 | 15.4 | 98.9* | -5.7
c1ccc(Cn2ncc3c(Nc4ccccc4)ncnc32)cc1 | -4.0 | nt | 103.8 | 18.3 | 8.6 | 38.2
O=C1c2ccc(Oc3ccc4c(c3)C(=O)N(CCCO)C4=O)cc2C(=O)N1CCCO | 3.6 | 25.7 | nt | -0.1 | -8.8 | 5.3
COc1cc(C(=O)Nc2ccc(C)cn2)ccc1OCC(=O)N1CCOCC1 | nt | nt | 91.2 | 15.0 | 17.8 | 13.6
CCN(CC)C(=O)CSc1nc(O)cc(=O)n1-c1ccccc1OC | 7.4 | 18.7 | 98.7 | 1.7 | 98.9* | 5.1
N#Cc1ccccc1NC(=S)NC(=O)c1cccnc1 | 4.2 | nt | 106.0 | 20.9 | 95.3* | -4.9
Cc1ccc(C(=O)Oc2ccccc2N2C(=O)C3CCC(C)CC3C2=O)cc1 (stereo not given) | -24.8 | 15.9 | 101.4 | -24.9 | -13.5 | -4.9
Cc1cc(NS(=O)(=O)c2ccc(NC(=O)CSc3nc4ncc(Cl)cc4[nH]3)cc2)nc(C)n1 | 8.8 | -21.2 | 103.6 | -3.2 | 99.5* | -8.6
COc1ccc(N2CCN(CCCNC(=O)CCC(=O)N3CCOc4ccc(Cl)cc43)CC2)cc1 | -2.8 | 7.3 | 98.6 | 7.2 | 98.8* | 0.3
CC(=O)c1ccsc1-c1c(C)cc2oc(=O)cc(-c3ccccc3)c2c1C | nt | nt | 101.3 | nt | nt | -0.6
C/C(=N\NS(=O)(=O)c1ccc(Cl)cc1)c1ccc(O)cc1 | 40.0 | -4.5 | 103.6 | 0.9 | 95.7* | 2.9
SMILES | PolyA inh | NALP1 yeast inh | DSG3 Ab inh | NLRP3 yeast inh | ALR H2O2 inh | Arrestin-AP2 inh
Cc1cccc(Cn2c(=O)oc3ccc(C)cc32)c1 | -15.5 | 3.7 | 109.3 | -2.2 | -2.5 | -9.5
CCCCN1C[C@H](C)[C@@H](CC(=O)NC)C1=O | nt | nt | 108.3 | nt | nt | nt
CCC(=O)c1c[nH]c(C(=O)NCCCN2CCOCC2)c1 | 22.0 | 21.5 | 95.4 | 11.7 | -3.8 | 0.6
CCOC(=O)CSC1=NC(=O)/C(=C\c2ccc(OC(C)=O)cc2)S1 | -8.6 | -7.2 | 103.4 | 6.8 | 99.9* | 14.9
COc1ccc(-c2nnc(SCC(=O)N3CCCC3)o2)cc1OC | -16.7 | nt | nt | 8.1 | -4.2 | nt
Cc1cc(NC(=O)C(C)SCC(=O)NCc2ccc(F)cc2)no1 (stereo not given) | nt | nt | ? | 13.0 | nt | -7.4
CN(C)CCNC(=O)c1ccc2c(c1)N(Cc1ccc(F)cc1)CCS2 | 3.2 | -14.0 | 108.8 | 7.1 | 99.1* | 6.0
O=C(Nc1nccs1)c1ccc(-c2cccc([N+](=O)[O-])c2)o1 | 0.2 | 13.7 | 64.5* | -10.4 | -0.5 | 17.2
Cc1c(N=O)c(-c2ccccc2)n(O)[n+]1[O-] | nt | nt | 100.5 | nt | nt | nt
C[N+]1(CC(=O)NNc2c3ccccc3nc3ccccc23)CCOCC1 | 1.2 | 6.3 | nt | 16.4 | 98.7* | nt
COc1ccc(NC(=O)CSC2CC(=O)N(c3ccc4c(c3)OCCO4)C2=O)cc1 (stereo not given) | -1.2 | 16.2 | 110.6 | 7.2 | 98.5* | 4.1
CC1CCCCC12NC(=O)N(CC(=O)NNC(=O)c1ccc(Br)cc1)C2=O (stereo not given) | nt | nt | 122.5 | 3.9 | -1.2 | 12.2
CC(C)(C)OC(=O)[C@H](Cc1ccccc1)NC(=O)c1ncn2c1c(=O)[nH]c1ccc(Br)cc12 | nt | nt | 106.0 | nt | nt | nt
NS(=O)(=O)c1ccc(Sc2ccc3ccccc3c2)nc1 | 12.2 | 25.7 | 104.6 | 16.2 | 99.0* | 13.3
O=C(Nc1nc2ccc(C(=O)N3CCCCC3)cc2s1)C1CCCCC1 | -11.0 | 2.0 | 95.2 | -2.0 | 9.4 | 19.7
CCCCC(CCC(=O)O)(C(=O)OCC)c1csc(Nc2ccc(OCC)cc2)n1 (stereo not given) | -2.7 | 18.5 | 103.1 | -4.2 | 71.5 | -1.3
CC1CCc2nc(/C(C#N)=C/c3ccncc3)sc2C1 (stereo not given) | -10.2 | 10.2 | 109.0 | 15.1 | 98.3* | -14.5
CN(C)c1ccc(N/C=C/C(=O)C(C)(C)C)cc1 | -2.0 | 2.1 | 104.0 | 26.1 | 99.4* | 20.4
CCc1nnc(NC(=O)CN2C(=O)c3ccccc3C2=O)s1 | -19.3 | 21.2 | 88.6 | 1.5 | -2.8 | 23.2
Oc1c(Br)cc(/C=N/n2c(-c3ccccc3)n[nH]c2=S)c(O)c1Br | -14.9 | -9.4 | 103.3 | nt | ? | 4.3
CCC1(CC)C(=O)N(C)C(=O)NC1=Nc1ccc(OC)cc1 | 3.3 | 41.1* | 101.1 | 13.1 | -18.9 | -4.5
O=C1OCCC1Sc1nc2ccccc2s1 (stereo not given) | -0.9 | -3.8 | 100.9 | 3.7 | 98.0* | 22.5
Cc1ccc(N2CCN(CC(=O)Nc3c(C(=O)C4CC4)oc4ccccc34)CC2)cc1 | nt | 47.0* | nt | nt | nt | nt
Cc1cc(Nc2ccccc2)n(CCO)n1 | 3.8 | 15.1 | 103.7 | 4.5 | 98.5* | -4.6
O=C1/C(=C/c2ccc(N3CCCC3)cc2)NC(=S)N1C1CC1 | -34.9 | -25.0 | 201.0 | 39.4 | 97.5* | -0.9
O=C(/C=C/c1cc(Br)ccc1O)c1ccco1 | -23.9 | nt | 92.6 | 32.4 | 96.9* | -3.2
COc1ccc(CCNC(=O)CSCc2ccc([N+](=O)[O-])cc2)cc1 | -5.2 | 24.8 | 93.0 | 14.3 | -14.0 | 1.1
